Results reported in ChEMBL document CHEMBL1150295, “Synthesis and receptor binding properties of 2beta-alkynyl and 2beta-(1,2,3-triazol)substituted 3beta-(substituted phenyl)tropane derivatives” (Bioorg Med Chem, 2008).

Key:
[1] = target: Sodium-dependent dopamine transporter (Homo sapiens, UniProt Q01959); test: Displacement of [3H]WIN-35428 from dopamine transporter
Method in brief: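 Competitive radioligand binding at membrane dopamine transporter; 0.5 nM [3H]WIN35,428 final concentration. Mean ± standard error of three or four experiments, each in triplicate.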

[2] = target: Sodium-dependent noradrenaline transporter (Homo sapiens, UniProt P23975); test: Displacement of [3H]nisoxetine from norepinephrine transporter
Chain of Sodium-dependent noradrenaline transporter (P23975 whole entry): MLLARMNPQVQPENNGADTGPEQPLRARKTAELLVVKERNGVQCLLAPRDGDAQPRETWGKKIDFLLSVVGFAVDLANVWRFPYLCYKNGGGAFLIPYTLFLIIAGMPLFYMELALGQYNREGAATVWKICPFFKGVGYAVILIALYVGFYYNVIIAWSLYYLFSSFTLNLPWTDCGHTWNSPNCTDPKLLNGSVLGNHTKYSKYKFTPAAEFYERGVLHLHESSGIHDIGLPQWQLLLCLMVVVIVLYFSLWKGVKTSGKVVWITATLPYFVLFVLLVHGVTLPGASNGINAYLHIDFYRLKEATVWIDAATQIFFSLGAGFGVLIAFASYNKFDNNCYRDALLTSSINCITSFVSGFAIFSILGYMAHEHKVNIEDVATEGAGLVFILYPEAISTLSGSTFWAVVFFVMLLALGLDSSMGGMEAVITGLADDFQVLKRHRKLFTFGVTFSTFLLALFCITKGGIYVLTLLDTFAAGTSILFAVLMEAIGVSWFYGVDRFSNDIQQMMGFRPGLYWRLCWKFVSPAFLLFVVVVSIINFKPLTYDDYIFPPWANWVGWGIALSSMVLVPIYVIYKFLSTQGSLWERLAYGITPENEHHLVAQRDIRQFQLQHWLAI

[3] = target: Sodium-dependent serotonin transporter (Homo sapiens, UniProt P31645); test: Displacement of [3H]paroxetine from serotonin transporter
Chain of Sodium-dependent serotonin transporter (P31645 whole entry): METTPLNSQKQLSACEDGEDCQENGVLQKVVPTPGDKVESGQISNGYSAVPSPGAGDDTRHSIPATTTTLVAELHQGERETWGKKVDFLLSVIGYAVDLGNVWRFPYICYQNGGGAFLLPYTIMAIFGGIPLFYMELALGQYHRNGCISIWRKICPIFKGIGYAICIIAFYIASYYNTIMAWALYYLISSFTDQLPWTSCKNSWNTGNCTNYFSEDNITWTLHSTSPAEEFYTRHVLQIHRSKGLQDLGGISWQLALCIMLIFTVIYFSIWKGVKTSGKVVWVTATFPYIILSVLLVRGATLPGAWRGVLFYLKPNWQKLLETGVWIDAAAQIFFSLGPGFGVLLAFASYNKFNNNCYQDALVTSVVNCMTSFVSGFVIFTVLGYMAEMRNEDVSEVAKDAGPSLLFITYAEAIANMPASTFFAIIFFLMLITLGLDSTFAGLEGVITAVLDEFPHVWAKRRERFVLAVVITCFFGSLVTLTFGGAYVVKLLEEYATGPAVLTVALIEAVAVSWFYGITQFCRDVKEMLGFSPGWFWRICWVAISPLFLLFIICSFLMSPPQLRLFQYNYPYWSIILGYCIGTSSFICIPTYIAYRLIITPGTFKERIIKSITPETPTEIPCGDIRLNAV

[4] = Selectivity for dopamine transporter over norepinephrine transporter
[5] = Selectivity for dopamine transporter over serotonin transporter

Chain of Sodium-dependent dopamine transporter (Q01959 whole entry): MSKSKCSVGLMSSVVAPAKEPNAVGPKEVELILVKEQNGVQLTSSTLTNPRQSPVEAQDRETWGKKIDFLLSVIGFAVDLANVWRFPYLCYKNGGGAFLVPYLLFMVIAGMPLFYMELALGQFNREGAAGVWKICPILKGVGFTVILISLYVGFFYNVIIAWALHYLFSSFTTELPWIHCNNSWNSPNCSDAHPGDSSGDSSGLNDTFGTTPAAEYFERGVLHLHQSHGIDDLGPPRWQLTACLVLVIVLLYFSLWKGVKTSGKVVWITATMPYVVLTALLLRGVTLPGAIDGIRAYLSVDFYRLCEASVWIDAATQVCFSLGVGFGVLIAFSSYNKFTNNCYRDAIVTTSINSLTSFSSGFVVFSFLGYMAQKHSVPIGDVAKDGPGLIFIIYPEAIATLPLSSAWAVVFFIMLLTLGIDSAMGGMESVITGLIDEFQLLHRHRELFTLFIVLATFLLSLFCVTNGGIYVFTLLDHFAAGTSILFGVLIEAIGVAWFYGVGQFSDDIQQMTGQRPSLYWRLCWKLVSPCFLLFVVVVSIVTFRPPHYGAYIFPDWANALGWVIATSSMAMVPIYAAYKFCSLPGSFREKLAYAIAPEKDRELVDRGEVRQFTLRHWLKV

Compound | IC50 [1] | Ki [2] | Ki [3] | Selectivity ratio [4] | Selectivity ratio [5]
Cc1ccc([C@H]2C[C@@H]3CC[C@H]([C@@H]2C=C(Br)Br)N3C)cc1 | 3.6 nM | 55 nM | 252 nM | – | –
C#C[C@H]1[C@@H](c2ccc(C)cc2)C[C@@H]2CC[C@H]1N2C | 11 nM | 150 nM | 54 nM | – | –
CN1[C@H]2CC[C@@H]1[C@@H](C#Cc1ccccc1)[C@@H](c1ccc(Cl)cc1)C2 | 0.8 nM | 14 nM | 81 nM | – | –
COC(=O)[C@H]1[C@@H](c2ccccc2)C[C@@H]2CC[C@H]1N2C | 23 nM | 556 nM | – | – | –
CN1[C@H]2CC[C@@H]1[C@@H](c1cn(CCN3CCCCC3)nn1)[C@@H](c1ccc(Cl)cc1)C2 | 8 nM | 430 nM | 138 nM | – | –
CN1[C@H]2CC[C@@H]1[C@@H](C=C(Br)Br)[C@@H](c1ccc(Cl)cc1)C2 | 0.32 nM | 3.5 nM | 7 nM | – | –
CN1[C@H]2CC[C@@H]1[C@@H](c1cn(Cc3ccccc3)nn1)[C@@H](c1ccc(Cl)cc1)C2 | 47 nM | 2560 nM | 161 nM | – | –
C#C[C@H]1[C@@H](c2ccc(Cl)cc2)C[C@@H]2CC[C@H]1N2C | 3.6 nM | 75 nM | 18 nM | – | –
CN1[C@H]2CC[C@@H]1[C@@H](C#Cc1ccc([N+](=O)[O-])cc1)[C@@H](c1ccc(Cl)cc1)C2 | 0.9 nM | 230 nM | 620 nM | 256 | 689
Cc1ccc([C@H]2C[C@@H]3CC[C@H]([C@H]2C#Cc2ccccc2)N3C)cc1 | 0.8 nM | 31 nM | 730 nM | – | –
CN1[C@H]2CC[C@@H]1[C@@H](C#Cc1ccc(N)cc1)[C@@H](c1ccc(Cl)cc1)C2 | 2.2 nM | 50 nM | 19 nM | – | –
Cc1ccc([C@H]2C[C@@H]3CC[C@H]([C@H]2C=C(Br)Br)N3C)cc1 | 0.23 nM | 3.4 nM | 39 nM | – | –
CN1[C@H]2CC[C@@H]1[C@H](C=C(Br)Br)[C@@H](c1ccc(Cl)cc1)C2 | 1.4 nM | 49 nM | 76 nM | – | –
